One data set concerns 4T1 cells. Briefly: In vitro cytotoxicity, WST-8 assay. The class given is cell-based, mouse. The following applies: 48 hours, WST-8, n=5.
Data set [1] in a line: Pharmacokinetic studies in rats. The class given is in vivo, Sprague Dawley (SD) rats. An outline of the steps:
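Female SD rats (200±20 g), three per group, received a single tail-vein injection in 0.9% saline (10 mg/kg drug-equivalent). Retro-orbital blood was taken at 5, 15 and 30 min and at 1, 1.5, 2, 4, 7, 10 and 24 h into heparinized tubes. Plasma was stored at −20°C, extracted, redissolved in acetonitrile, filtered and quantified by HPLC against spiked-plasma standard curves. Parameters came from a two-compartment model fit.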

For a further data set, the system named is 4T1 murine breast tumors. Briefly: In vivo anticancer efficacy. The following applies: 4T1 tumor-bearing BALB/c mice, PTX 10 mg/kg i.v. at days 10, 13, 16, 19. An outline of the steps: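 Female BALB/c mice (4–6 weeks old) were inoculated subcutaneously in the left back, under anesthesia, with ~5×10^5 4T1 cells in PBS. Dosing began at a tumor volume of about 50–100 mm3: 10 mg/kg drug-equivalent by tail-vein injection on days 10, 13, 16 and 19 after inoculation, with a normal-saline control. Tumors (V = L×W²/2) and body weight were measured every 2 days until day 23. Survival was followed until death from tumor growth or treatment.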

Data set [2] is described as follows: Toxicity in tumor-bearing mice. The class given is in vivo. The following applies: PTX 10 mg/kg i.v. in 4T1 tumor-bearing BALB/c mice.
Setting [3] is: Sprague-Dawley, rat, plasma, iv, 10 mg/kg.
Setting [4] is: rats, i.v. tail vein, 10 mg/kg of PTX, two-compartment model.

Experimental findings from PMC4356685 (International Journal of Nanomedicine, 2015) are described below.

In general, AUC(0-inf) refers to total exposure, with the tail of the curve extrapolated. One may read the AUC(0-t) as exposure summed from dosing to a finite time, without extrapolation to infinity. Low readings indicate less exposure, high ones more exposure. By clearance is commonly meant the volume of plasma or blood freed of the substance per unit of time. For `CC(=O)O[C@H]1C(=O)[C@@]2(C)[C@H]([C@H](OC(=O)c3ccccc3)[C@]3(O)C[C@H](OC(=O)[C@H](O)[C@@H](NC(=O)c4ccccc4)c4ccccc4)C(C)=C1C3(C)C)[C@]1(OC(C)=O)CO[C@@H]1C[C@@H]2O` [Free PTX, paclitaxel], the “cytotoxicity (cell viability) compared with other formulations” value in the data set on 4T1 cells was “stronger inhibition effects compared to the PEGylated nanoparticles”. Also, in data set [1] (setting [3]), the AUC(0-inf) is 49.2 ± 16.9 µg·h/mL, the AUC(0-t) is 46.6 ± 16.8 µg·h/mL, the clearance was 0.51 L/h/kg and the k el was 0.000511 s⁻¹. In data set [1] (setting [4]), the “K12 (transfer rate constant from central to periphery compartment)” value came out at 0.45 ± 0.33 h⁻¹, the “K21 (transfer rate constant from periphery to central compartment)” value is 0.55 ± 0.24 h⁻¹, the “V1 (volume of central compartment)” value was determined as 0.28 ± 0.02 L/kg and the “V2 (volume of periphery compartment)” value is 0.21 ± 0.12 L/kg. The compound also showed a median survival time in the data set on 4T1 murine breast tumors of 31 days. The tumor inhibition rate with 4T1 murine breast tumors (n=8) stood at 32.5%. Besides, the “acute toxicity / deaths after intravenous injection” value in data set [2] is recorded as “some deaths were observed a few minutes after the injection”.
